Results: publication PMC10287037 (European journal of medicinal chemistry, 2023)
Like-named read-outs stand apart in the source and are kept apart here.

Tests used:
[1] = system: VL51 (marginal zone lymphoma, MZL) cells; experiment: MTT cell proliferation assay, VL51; type: cell-based; conditions: Homo sapiens, VL51, 72 h, bound stated
[2] = system: leukemia cell lines; experiment: NCI five-dose screening, leukemia subpanel; type: cell-based, human; conditions: for GI50: Homo sapiens, read-out: GI50 values (range over subpanel)
In short: (§1)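 Run by NCI. Prescreen at 10^-5 M across 60 human lines from nine tumour types: leukemia, NSCLC, colon, CNS, melanoma, ovarian, renal, prostate, breast. GI50 is the concentration inhibiting cell growth by 50%. MG_MID is the arithmetic mean GI50 over tested lines; where 50% inhibition was not reached, the highest tested concentration was used.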

[3] = system: VL51 cells; experiment: Mitochondrial membrane potential; type: cell-based, human; conditions: 24 h, 0.5 and 1.0 μM, VL51, JC-1
In short: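 VL51 lymphoma cells were grown in RPMI-1640 with 20% FBS, pen-strep-neomycin and 1% L-glutamine at 37 °C, 5% CO2. Cells were treated 24 h with test compound diluted from a 10 mM DMSO stock. They were then labelled with JC-1 and analysed by flow cytometry in the FL1 and FL2 channels.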

[4] = system: PBL stimulated with PHA; experiment: Cytotoxicity in PHA-stimulated human PBLs; type: cell-based; conditions: 72 h, read-out: IC50 (compound concentration required to inhibit cell growth by 50%)
In short: (§2)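 Healthy-donor human PBLs; non-adherent cells at 5×10^5 cells/mL in growth medium. Proliferating cultures received PHA; resting cultures used the same density without PHA. Graded compound concentrations from 10 mM DMSO stocks. Viability by MTT after 72 h incubation. IC50 is the concentration inhibiting cell growth by 50%.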

[5] = system: non-Hodgkin lymphoma (NHL) cells HBL1, SU-DHL-10, MINO, VL51; experiment: MTT cell proliferation assay, panel of four NHL cell lines; type: cell-based, human; conditions: for reduction in the percentage of cellular proliferation: 1 μM, 72 h incubation, towards each cell line
[6] = system: colon cancer subpanel; experiment: NCI five-dose screening, colon cancer subpanel; type: cell-based, human; conditions: for GI50: Homo sapiens
In short: as §1

[7] = system: PBL not stimulated with PHA; experiment: Cytotoxicity in resting human PBLs; type: cell-based; conditions: 72 h, read-out: IC50 (compound concentration required to inhibit cell growth by 50%)
In short: as §2

[8] = system: A549, CCRF-CEM and VL51 cells; experiment: Apoptosis assay; type: cell-based, human; conditions: 48 h incubation; annexin-V/PI
In short: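 A549, CCRF-CEM and VL51 cultured at 37 °C, 5% CO2; lymphoma line in RPMI-1640 with 20% FBS, pen-strep-neomycin and 1% L-glutamine. Test compound from 10 mM DMSO stock, several concentrations, 48 h. Annexin-V Fluos kit per manufacturer: annexin-V-FITC (FL1) and PI (FL3) by flow cytometry. Apoptotic % = annexin-V+ plus annexin-V/PI double-positive cells; mean ± S.E.M., three independent experiments.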

[9] = system: tubulin (colchicine site); experiment: Inhibition of [3H]colchicine binding to tubulin; conditions: 5 μM inhibitor; 0.5 μM tubulin, 5.0 μM [3H]colchicine
[10] = system: tubulin; experiment: Inhibition of tubulin assembly; type: biochemical; conditions: compared with 3d / CA-4
[11] = system: renal cancer subpanel; experiment: NCI five-dose screening, renal cancer subpanel; type: cell-based; conditions: Homo sapiens, TK-10, read-out: GI50 (range over subpanel)
In short: as §1

[12] = system: prostate cell lines; experiment: NCI five-dose screening, prostate subpanel; type: cell-based; conditions: Homo sapiens, read-out: GI50 values (range over subpanel)
In short: as §1

[13] = system: VL51 cells; experiment: p-histone H3 staining of mitotic cells by flow cytometry; type: cell-based, human; conditions: 24 h
In short: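 VL51 lymphoma cells in RPMI-1640 with 20% FBS, penicillin-streptomycin-neomycin and 1% L-glutamine at 37 °C, 5% CO2. Seeded at 2.0×10^5 per well in 6-well plates, then treated 24 h at indicated concentrations. Harvested by centrifugation, fixed in 70% ice-cold ethanol, stained with anti-phospho-histone H3 antibody plus PI, and analysed by flow cytometry as % p-H3-positive (mitotic) cells.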

Structure (SMILES)	IC50 [1] [µM]	GI50 [2] [µM]	depolarization of the mitochondrial membrane [3]	IC50 [4] [µM]	reduction in the percentage of cellular proliferation [5]	IC50 [7] [µM]	induction of apoptosis [8]	further results
COc1ccc(Cn2cc3c(c2-c2cc(OC)c(OC)c(OC)c2)CCCc2cnoc2-3)cc1 [3u, 8-(4-Methoxybenzyl)-7-(3,4,5-trimethoxyphenyl)-4,5,6,8-tetrahydropyrrolo[3’,4’:3,4]cyclohepta[1,2-d][1,2]oxazole]	< 0.5	0.35 to 1.56	depolarization was extensive	> 10	higher than 50%	> 10	massive apoptosis in a dose-dependent manner	calculated MG_MID for subpanel ([2]; leukemia subpanel): 0.65 µM; GI50 ([6]; read-out: GI50 values (range over subpanel)): 0.39 to 1.61 µM; calculated MG_MID for subpanel ([6]; colon cancer subpanel): 0.88 µM
COc1ccc(/C=C\c2cc(OC)c(OC)c(OC)c2)cc1O [CA-4, combretastatin A-4]	–	–	–	–	–	–	–	Inhibition of colchicine binding % Inhibition ± SD [9]: 98 ± 2%
COc1ccc(Cn2cc3c(c2-c2ccc(OC)cc2)CCCc2cnoc2-3)cc1 [3p, 8-(4-Methoxybenzyl)-7-(4-methoxyphenyl)-4,5,6,8-tetrahydropyrrolo[3’,4’:3,4]cyclohepta[1,2-d][1,2]oxazole]	–	–	–	–	–	–	–	fold less active on tubulin assembly [10]: about 4 fold
COc1ccc(Cn2cc3c(c2-c2cc(OC)c(OC)c(OC)c2)CCCc2cnoc2-3)cc1N [3z, 2-Methoxy-5-((7-(3,4,5-trimethoxyphenyl)-5,6-dihydropyrrolo[3’,4’:3,4]cyclohepta[1,2-d]isoxazol-8(4H)-yl)methyl)aniline]	< 0.5	0.3 to 0.65	depolarization was extensive	> 10	higher than 50%	> 10	massive apoptosis in a dose-dependent manner	GI50 [11]: 0.36 to 0.84 µM; GI50 [12]: 0.43 to 0.84 µM; IC50 ([5]; Homo sapiens, 72 h, read-out: IC50 values (range over all four NHL cell lines)): 0.1 to 0.5 µM; GI50 ([6]; HCC 2998, read-out: GI50 (range over subpanel)): 0.38 to 0.56 µM
COc1ccc(Cn2cc3c(c2-c2ccccc2)CCCc2cnoc2-3)cc1 [3d, 8-(4-Methoxybenzyl)-7-phenyl-4,5,6,8-tetrahydropyrrolo[3’,4’:3,4]cyclohepta[1,2-d][1,2]oxazole]	–	–	slight depolarization of the mitochondrial membrane	> 10	–	> 10	induced apoptosis to a lesser extent	increase of mitotic cells (p-histone H3 positive) [13]: did not observe a significant increase of mitotic cells
